Measured values: ChEMBL document CHEMBL1795311, “Synthesis, antiproliferative activity, and mechanism of action of a series of 2-{[(2E)-3-phenylprop-2-enoyl]amino}benzamides” (Eur J Med Chem, 2011)

Key:
MCF7 = experiment: Growth inhibition of human MCF7 cells after 48 hrs by SRB assay; type: functional; settings: MCF7, 48 h
In short: (§1)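 NCI DTP panel cells grown in RPMI 1640 with 5% FBS and 2 mM L-glutamine, preincubated 24 h, then given five concentrations (10-fold or ½-log dilutions from DMSO stock) for 48 h at 37 °C. Cells fixed with TCA, stained with SRB, absorbance read at 515 nm, with time-zero plates as reference.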

UACC-257 = experiment: Growth inhibition of human UACC257 cells after 48 hrs by SRB assay; type: functional; settings: UACC-257, 48 h
In short: (§2)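 Run by the NCI Developmental Therapeutics Program: cells in RPMI 1640 with 5% FBS and 2 mM L-glutamine, plated at 5000–40,000 cells/well and grown 24 h before dosing. Drug (DMSO stock) given at five concentrations for 48 h at 37 °C, 5% CO2. Adherent cells fixed with cold TCA, stained with 0.4% SRB and read at 515 nm. GI50, TGI and LC50 taken from the time-zero, control and treated absorbances.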

OVCAR-3 = experiment: Growth inhibition of human OVCAR3 cells after 48 hrs by SRB assay; type: functional; settings: OVCAR-3, 48 h; in short: as §1
UACC-62 = experiment: Growth inhibition of human UACC62 cells after 48 hrs by SRB assay; type: functional; settings: UACC-62, 48 h; in short: as §2
UO-31 = experiment: Growth inhibition of human UO31 cells after 48 hrs by SRB assay; type: functional; settings: UO-31, 48 h; in short: as §2
NCI-H226 = experiment: Growth inhibition of human NCI-H226 cells after 48 hrs by SRB assay; type: functional; settings: NCI-H226, 48 h; in short: as §1
HCC 2998 = experiment: Growth inhibition of human HCC2998 cells after 48 hrs by SRB assay; type: functional; settings: HCC 2998, 48 h; in short: as §1
OVCAR-8 = experiment: Growth inhibition of human OVCAR8 cells after 48 hrs by SRB assay; type: functional; settings: OVCAR-8, 48 h; in short: as §1
SK-MEL-2 = experiment: Growth inhibition of human SK-MEL-2 cells after 48 hrs by SRB assay; type: functional; settings: SK-MEL-2, 48 h; in short: as §2
M14 = experiment: Growth inhibition of human M14 cells after 48 hrs by SRB assay; type: functional; settings: M14, 48 h; in short: as §1
DU-145 = experiment: Growth inhibition of human DU145 cells after 48 hrs by SRB assay; type: functional; settings: DU-145, 48 h; in short: as §1
NCI-H522 = experiment: Growth inhibition of human NCI-H522 cells after 48 hrs by SRB assay; type: functional; settings: NCI-H522, 48 h; in short: as §1
SNB-75 = experiment: Growth inhibition of human SNB75 cells after 48 hrs by SRB assay; type: functional; settings: SNB-75, 48 h; in short: as §2
IGROV-1 = experiment: Growth inhibition of human IGROV1 cells after 48 hrs by SRB assay; type: functional; settings: IGROV-1, 48 h; in short: as §1
SW-620 = experiment: Growth inhibition of human SW620 cells after 48 hrs by SRB assay; type: functional; settings: SW-620, 48 h; in short: as §2
OVCAR-4 = experiment: Growth inhibition of human OVCAR4 cells after 48 hrs by SRB assay; type: functional; settings: OVCAR-4, 48 h; in short: as §1
HCT-116 = experiment: Growth inhibition of human HCT116 cells after 48 hrs by SRB assay; type: functional; settings: HCT-116, 48 h; in short: as §1
LOX IMVI = experiment: Growth inhibition of human LOXIMVI cells after 48 hrs by SRB assay; type: functional; in short: as §1
HL-60 = experiment: Growth inhibition of human HL60 cells after 48 hrs by SRB assay; type: functional; settings: HL-60, 48 h; in short: as §1
SK-MEL-28 = experiment: Growth inhibition of human SK-MEL-28 cells after 48 hrs by SRB assay; type: functional; settings: SK-MEL-28, 48 h; in short: as §2
Malme-3M = experiment: Growth inhibition of human MALME-3M cells after 48 hrs by SRB assay; type: functional; in short: as §1
KM12 = experiment: Growth inhibition of human KM12 cells after 48 hrs by SRB assay; type: functional; settings: KM12, 48 h; in short: as §1
NCI-H460 = experiment: Growth inhibition of human NCI-H460 cells after 48 hrs by SRB assay; type: functional; settings: NCI-H460, 48 h; in short: as §1
ACHN = experiment: Growth inhibition of human ACHN cells after 48 hrs by SRB assay; type: functional; in short: as §1
RXF 393 = experiment: Growth inhibition of human RXF393 cells after 48 hrs by SRB assay; type: functional; settings: RXF 393, 48 h; in short: as §1
SF-268 = experiment: Growth inhibition of human SF268 cells after 48 hrs by SRB assay; type: functional; settings: SF-268, 48 h; in short: as §1
BT-549 = experiment: Growth inhibition of human BT549 cells after 48 hrs by SRB assay; type: functional; settings: BT-549, 48 h; in short: as §1
MOLT-4 = experiment: Growth inhibition of human MOLT4 cells after 48 hrs by SRB assay; type: functional; settings: MOLT-4, 48 h; in short: as §1
K562 [1] = experiment: Antiproliferative activity against human K562 cells at 10 uM after 48 hrs by trypan blue assay; type: functional; settings: K562, 48 h, read-out: GI
OVCAR-5 = experiment: Growth inhibition of human OVCAR5 cells after 48 hrs by SRB assay; type: functional; settings: OVCAR-5, 48 h; in short: as §1
MDA-MB-231 = experiment: Growth inhibition of human MDA-MB-231 cells after 48 hrs by SRB assay; type: functional; settings: MDA-MB-231, 48 h; in short: as §1
SK-OV-3 = experiment: Growth inhibition of human SKOV3 cells after 48 hrs by SRB assay; type: functional; settings: SK-OV-3, 48 h; in short: as §2
CAKI-1 = experiment: Growth inhibition of human Caki1 cells after 48 hrs by SRB assay; type: functional; settings: CAKI-1, 48 h; in short: as §1
A549 = experiment: Growth inhibition of human A549 cells after 48 hrs by SRB assay; type: functional; settings: A549, 48 h; in short: as §1
K562 [2] = experiment: Growth inhibition of human K562 cells after 48 hrs by trypan blue assay; type: functional, cell-based; settings: K562, 48 h
TK-10 = experiment: Growth inhibition of human TK10 cells after 48 hrs by SRB assay; type: functional; settings: TK-10, 48 h; in short: as §2
EKVX = experiment: Growth inhibition of human EKVX cells after 48 hrs by SRB assay; type: functional; in short: as §1
SF-295 = experiment: Growth inhibition of human SF295 cells after 48 hrs by SRB assay; type: functional; settings: SF-295, 48 h; in short: as §1
HT-29 = experiment: Growth inhibition of human HT-29 cells after 48 hrs by SRB assay; type: functional; settings: HT-29, 48 h; in short: as §1
HCT-15 = experiment: Growth inhibition of human HCT15 cells after 48 hrs by SRB assay; type: functional; settings: HCT-15, 48 h; in short: as §1
SNB-19 = experiment: Growth inhibition of human SNB19 cells after 48 hrs by SRB assay; type: functional; settings: SNB-19, 48 h; in short: as §2
U-251 = experiment: Growth inhibition of human U251 cells after 48 hrs by SRB assay; type: functional; settings: U-251, 48 h; in short: as §2
HOP-62 = experiment: Growth inhibition of human HOP62 cells after 48 hrs by SRB assay; type: functional; settings: HOP-62, 48 h; in short: as §1
A498 = experiment: Growth inhibition of human A498 cells after 48 hrs by SRB assay; type: functional; settings: A498, 48 h; in short: as §1
786-0 = experiment: Growth inhibition of human 786-0 cells after 48 hrs by SRB assay; type: functional; settings: 786-0, 48 h; in short: as §1
CCRF-CEM = experiment: Growth inhibition of human CCRF-CEM cells after 48 hrs by SRB assay; type: functional; in short: as §1

NC(=O)c1cc(Cl)ccc1NC(=O)/C=C/c1ccccc1
GI50 (MCF7): 1.74 µM
GI50 (UACC-257): 15.1 µM
GI50 (OVCAR-3): 1.3 µM
GI50 (UACC-62): 2.52 µM
GI50 (UO-31): 3.57 µM
GI50 (NCI-H226): 3 µM
GI50 (HCC 2998): 0.487 µM
GI50 (OVCAR-8): 3.89 µM
GI50 (SK-MEL-2): 2.75 µM
GI50 (M14): 1.71 µM
GI50 (DU-145): 2.16 µM
GI50 (NCI-H522): 2.08 µM
GI50 (SNB-75): 1.84 µM
GI50 (IGROV-1): 3.29 µM
GI50 (SW-620): 1.99 µM
GI50 (OVCAR-4): 2.77 µM
GI50 (HCT-116): 1.98 µM
GI50 (LOX IMVI): 4.33 µM
GI50 (HL-60): 1.42 µM
GI50 (SK-MEL-28): 2.88 µM
GI50 (Malme-3M): 2.68 µM
GI50 (KM12): 1.69 µM
GI50 (NCI-H460): 1.76 µM
GI50 (ACHN): 4.75 µM
GI50 (RXF 393): 1.71 µM
GI50 (SF-268): 2.9 µM
GI50 (BT-549): 3.19 µM
GI50 (MOLT-4): 3.95 µM
inhibition of growth at 10 µM (K562 [1]): 64%
GI50 (OVCAR-5): 2.74 µM
GI50 (MDA-MB-231): 2.48 µM
GI50 (SK-OV-3): 2.3 µM
GI50 (CAKI-1): 0.263 µM
GI50 (A549): 3.77 µM
IC50 (K562 [2]): 2.5 µM
GI50 (TK-10): 5.51 µM
GI50 (EKVX): 2.83 µM
GI50 (SF-295): 1.4 µM
GI50 (HT-29): 1.94 µM
GI50 (HCT-15): 2.13 µM
GI50 (SNB-19): 3.18 µM
GI50 (U-251): 2.14 µM
GI50 (HOP-62): 3.15 µM
GI50 (A498): 3.61 µM
GI50 (786-0): 2.32 µM
GI50 (CCRF-CEM): 2.96 µM

NC(=O)c1cc(I)ccc1NC(=O)/C=C/c1ccccc1
GI50 (MCF7): 0.45 µM
GI50 (UACC-257): 14.3 µM
GI50 (OVCAR-3): 0.353 µM
GI50 (UACC-62): 0.632 µM
GI50 (UO-31): 3.53 µM
GI50 (NCI-H226): 1.09 µM
GI50 (HCC 2998): 1.25 µM
GI50 (OVCAR-8): 1.06 µM
GI50 (SK-MEL-2): 1.4 µM
GI50 (M14): 0.429 µM
GI50 (DU-145): 0.477 µM
GI50 (NCI-H522): 0.303 µM
GI50 (SNB-75): 0.245 µM
GI50 (IGROV-1): 0.917 µM
GI50 (SW-620): 0.541 µM
GI50 (OVCAR-4): 1.84 µM
GI50 (HCT-116): 0.43 µM
GI50 (LOX IMVI): 3.75 µM
GI50 (HL-60): 0.0542 µM
GI50 (SK-MEL-28): 2.51 µM
GI50 (Malme-3M): 1.6 µM
GI50 (KM12): 0.499 µM
GI50 (NCI-H460): 0.453 µM
GI50 (ACHN): 3.7 µM
GI50 (RXF 393): 3.02 µM
GI50 (SF-268): 2.31 µM
GI50 (BT-549): 9.47 µM
GI50 (MOLT-4): 0.202 µM
inhibition of growth at 10 µM (K562 [1]): 74.5%
GI50 (OVCAR-5): 3.52 µM
GI50 (MDA-MB-231): 0.596 µM
GI50 (SK-OV-3): 0.744 µM
GI50 (CAKI-1): 0.648 µM
GI50 (A549): 2.65 µM
IC50 (K562 [2]): 0.57 µM
GI50 (TK-10): 3.15 µM
GI50 (EKVX): 0.734 µM
GI50 (SF-295): 0.35 µM
GI50 (HT-29): 0.367 µM
GI50 (HCT-15): 0.586 µM
GI50 (SNB-19): 0.586 µM
GI50 (U-251): 0.501 µM
GI50 (HOP-62): 0.8 µM
GI50 (A498): 2.7 µM
GI50 (786-0): 1.43 µM
GI50 (CCRF-CEM): 0.341 µM
